Assays:
[1] = Metabolic stability in mouse liver microsomes assessed as parent compound remaining at 1 uM measured upto 60 mins in presence of NADPH by LC-MS/MS analysis; format: ADME, Microsome; conditions: read-out: Stabilty
[2] = Metabolic stability in rat liver microsomes assessed as parent compound remaining at 1 uM measured upto 60 mins in presence of NADPH by LC-MS/MS analysis; format: ADME, Microsome; conditions: read-out: Stabilty
[3] = Metabolic stability in human liver microsomes assessed as parent compound remaining at 1 uM measured upto 60 mins in presence of NADPH by LC-MS/MS analysis; format: ADME, Microsome; conditions: read-out: Stabilty
[4] = Initial plasma concentration in CD1 mouse at 3 mg/kg, iv by LC-MS/MS analysis; format: ADME, organism-based
[5] = AUC (0 to t) in CD-1 mouse at 3 mg/kg, iv measured up to 24 hrs by LC-MS/MS analysis; format: ADME, organism-based; design: route intravenous, dose 3 mg/kg, time <=24; conditions: in vivo
[6] = Volume of distribution in CD1 mouse at 3 mg/kg, iv measured up to 24 hrs by LC-MS/MS analysis; format: ADME, organism-based; conditions: in vivo
[7] = Clearance in CD1 mouse at 3 mg/kg, iv measured up to 24 hrs by LC-MS/MS analysis; format: ADME, organism-based; conditions: in vivo
[8] = Half life in CD1 mouse at 3 mg/kg, iv measured up to 24 hrs by LC-MS/MS analysis; format: ADME, organism-based; conditions: in vivo
[9] = Cmax in CD1 mouse at 10 mg/kg, po measured up to 24 hrs by LC-MS/MS analysis; format: ADME, organism-based; design: route oral, dose 10 mg/kg, time <=24; conditions: in vivo
[10] = AUC (0 to t) in CD-1 mouse at 10 mg/kg, po measured up to 24 hrs by LC-MS/MS analysis; format: ADME, organism-based; design: route oral, dose 10 mg/kg, time <=24; conditions: in vivo
[11] = Tmax in CD1 mouse at 10 mg/kg, po measured up to 24 hrs by LC-MS/MS analysis; format: ADME, organism-based; conditions: in vivo
[12] = Oral bioavailability in CD1 mouse at 10 mg/kg measured up to 24 hrs by LC-MS/MS analysis; format: ADME, organism-based; conditions: in vivo
in vitro = conditions: human, Caco-2
[13] = Initial plasma concentration in Wistar rat at 3 mg/kg, iv by LC-MS/MS analysis; format: ADME, organism-based
[14] = Initial plasma concentration in dog at 1 mg/kg, iv by LC-MS/MS analysis; format: ADME, organism-based, Canis lupus familiaris
[15] = AUC (0 to t) in Wistar rat at 3 mg/kg, iv measured up to 24 hrs by LC-MS/MS analysis; format: ADME, organism-based; design: route intravenous, dose 3 mg/kg, time <=24; conditions: in vivo
[16] = AUC (0 to t) in dog at 1 mg/kg, iv measured up to 24 hrs by LC-MS/MS analysis; format: ADME, organism-based, Canis lupus familiaris; design: route intravenous, dose 1 mg/kg, time <=24; conditions: in vivo
[17] = Volume of distribution in Wistar rat at 3 mg/kg, iv measured up to 24 hrs by LC-MS/MS analysis; format: ADME, organism-based; conditions: in vivo
[18] = Volume of distribution in dog at 1 mg/kg, iv measured up to 24 hrs by LC-MS/MS analysis; format: ADME, organism-based, Canis lupus familiaris; conditions: in vivo
[19] = Clearance in Wistar rat at 3 mg/kg, iv measured up to 24 hrs by LC-MS/MS analysis; format: ADME, organism-based; conditions: in vivo
[20] = Clearance in dog at 1 mg/kg, iv measured up to 24 hrs by LC-MS/MS analysis; format: ADME, organism-based, Canis lupus familiaris; conditions: in vivo
[21] = Half life in Wistar rat at 3 mg/kg, iv measured up to 24 hrs by LC-MS/MS analysis; format: ADME, organism-based; conditions: in vivo
[22] = Half life in dog at 1 mg/kg, iv measured up to 24 hrs by LC-MS/MS analysis; format: ADME, organism-based, Canis lupus familiaris; conditions: in vivo
[23] = Cmax in Wistar rat at 10 mg/kg, po measured up to 24 hrs by LC-MS/MS analysis; format: ADME, organism-based; design: route oral, dose 10 mg/kg, time <=24; conditions: in vivo
[24] = Cmax in dog at 10 mg/kg, po measured up to 24 hrs by LC-MS/MS analysis; format: ADME, organism-based, Canis lupus familiaris; design: route oral, dose 10 mg/kg, time <=24; conditions: in vivo
[25] = AUC (0 to t) in Wistar rat at 10 mg/kg, po measured up to 24 hrs by LC-MS/MS analysis; format: ADME, organism-based; design: route oral, dose 10 mg/kg, time <=24; conditions: in vivo
[26] = AUC (0 to t) in dog at 10 mg/kg, po measured up to 24 hrs by LC-MS/MS analysis; format: ADME, organism-based, Canis lupus familiaris; design: route oral, dose 10 mg/kg, time <=24; conditions: in vivo
[27] = Tmax in Wistar rat at 10 mg/kg, po measured up to 24 hrs by LC-MS/MS analysis; format: ADME, organism-based; conditions: in vivo
[28] = Tmax in dog at 10 mg/kg, po measured up to 24 hrs by LC-MS/MS analysis; format: ADME, organism-based, Canis lupus familiaris; conditions: in vivo
[29] = Oral bioavailability in Wistar rat at 10 mg/kg measured up to 24 hrs by LC-MS/MS analysis; format: ADME, organism-based; conditions: in vivo
[30] = Oral bioavailability in dog at 10 mg/kg measured up to 24 hrs by LC-MS/MS analysis; format: ADME, organism-based, Canis lupus familiaris; conditions: in vivo
[31] = Drug concentration in human OCI-LY3 cells xenografted SCID Beige mouse plasma at 25 mg/kg, po administered via gavage for 14 days and measured at 2 hrs post last dose by LC-MS/MS analysis; format: ADME, organism-based; conditions: time 14 day
In short: (§1)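 Xenograft-bearing mice (OCI-Ly3) were given oral doses of 25, 50, 100 or 200 mg/kg once daily. Plasma and tumor were collected 2 h after the final dose on day 15. Results are reported as mean plasma concentration (ng/mL) and mean tumor concentration (ng/g) for each dose group.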

[32] = Drug concentration in human OCI-LY3 cells xenografted SCID Beige mouse tumor at 25 mg/kg, po administered via gavage for 14 days and measured at 2 hrs post last dose by LC-MS/MS analysis; format: ADME, organism-based, Neoplasm; conditions: time 14 day, read-out: Ct; in short: as §1
[33] = Drug concentration in human OCI-LY3 cells xenografted SCID Beige mouse plasma at 50 mg/kg, po administered via gavage for 14 days and measured at 2 hrs post last dose by LC-MS/MS analysis; format: ADME, organism-based; conditions: time 14 day; in short: as §1
[34] = Drug concentration in human OCI-LY3 cells xenografted SCID Beige mouse tumor at 50 mg/kg, po administered via gavage for 14 days and measured at 2 hrs post last dose by LC-MS/MS analysis; format: ADME, organism-based, Neoplasm; conditions: time 14 day, read-out: Ct; in short: as §1
[35] = Drug concentration in human OCI-LY3 cells xenografted SCID Beige mouse plasma at 100 mg/kg, po administered via gavage for 14 days and measured at 2 hrs post last dose by LC-MS/MS analysis; format: ADME, organism-based; conditions: time 14 day; in short: as §1
[36] = Drug concentration in human OCI-LY3 cells xenografted SCID Beige mouse tumor at 100 mg/kg, po administered via gavage for 14 days and measured at 2 hrs post last dose by LC-MS/MS analysis; format: ADME, organism-based, Neoplasm; conditions: time 14 day, read-out: Ct; in short: as §1
[37] = Drug concentration in human OCI-LY3 cells xenografted SCID Beige mouse plasma at 200 mg/kg, po administered via gavage for 14 days and measured at 2 hrs post last dose by LC-MS/MS analysis; format: ADME, organism-based; conditions: time 14 day; in short: as §1
[38] = Drug concentration in human OCI-LY3 cells xenografted SCID Beige mouse tumor at 200 mg/kg, po administered via gavage for 14 days and measured at 2 hrs post last dose by LC-MS/MS analysis; format: ADME, organism-based, Neoplasm; conditions: time 14 day, read-out: Ct; in short: as §1
[39] = Fraction unbound in human OCI-LY3 cells xenografted SCID Beige mouse plasma at 200 mg/kg, po after 24 hrs by equilibrium dialysis method; format: ADME, organism-based; conditions: in vivo
In short: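 Mouse plasma protein binding is the mean of 2 determinations. It was applied to the plasma exposures at 12 and 24 h in the OCI-Ly3 PK/PD study to estimate unbound plasma levels.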

Cc1cc(-c2nc(C(=O)Nc3cc4oc(N5CCOCC5)nc4nc3N3CC[C@H](O)C3)co2)ccn1
remaining at 1 h, 1 µM [1]: > 95%
remaining at 1 h, 1 µM [2]: > 95%
remaining at 1 h, 1 µM [3]: > 95%
C0 [4]: 0.788 µg/mL
AUC(0-t) at 24 h [5]: 0.928 µg·h/mL
Vd [6]: 5.57 L/kg
clearance [7]: 3.13 L/h/kg
half-life [8]: 0.8 h
Cmax [9]: 2.53 µg/mL
AUC(0-t) at 24 h [10]: 4.49 µg·h/mL
Tmax [11]: 0.3 h
bioavailability [12]: 100%
Papp A→B at 2 h, 10 µM (in vitro): 219 nm/s

Cc1cc(-c2nc(C(=O)Nc3cc4oc(N5CCOCC5)nc4nc3C3CC3)co2)ccn1
remaining at 1 h, 1 µM [1]: 13%
remaining at 1 h, 1 µM [2]: > 95%
remaining at 1 h, 1 µM [3]: 87%
Papp A→B at 2 h, 10 µM (in vitro): 494 nm/s

Cc1cc(-c2nc(C(=O)Nc3cc4oc(N5CCOCC5)nc4nc3N3CCC(O)CC3)co2)ccn1
remaining at 1 h, 1 µM [1]: > 95%
remaining at 1 h, 1 µM [2]: > 95%
remaining at 1 h, 1 µM [3]: > 95%
Papp A→B at 2 h, 10 µM (in vitro): 135 nm/s

Cc1cc(-c2nc(C(=O)Nc3cc4oc(N5CCOCC5)nc4nc3N3CC[C@@H](N)C3)co2)ccn1
remaining at 1 h, 1 µM [1]: 82%
remaining at 1 h, 1 µM [2]: > 95%
remaining at 1 h, 1 µM [3]: > 95%
Papp A→B at 2 h, 10 µM (in vitro): 10 nm/s

Cc1cc(-c2nc(C(=O)Nc3cc4oc(N5CCOCC5)nc4nc3N3CC[C@@H](F)C3)co2)ccn1
remaining at 1 h, 1 µM [1]: 88%
remaining at 1 h, 1 µM [2]: 95%
remaining at 1 h, 1 µM [3]: 95%
Papp A→B at 2 h, 10 µM (in vitro): 542 nm/s

CCC1(O)CCCN(c2nc3nc(N4CCOCC4)oc3cc2NC(=O)c2coc(-c3ccnc(C)c3)n2)C1 (stereo not given)
remaining at 1 h, 1 µM [1]: 91%
remaining at 1 h, 1 µM [2]: > 95%
remaining at 1 h, 1 µM [3]: > 95%
Papp A→B at 2 h, 10 µM (in vitro): 85 nm/s

Cc1cc(-c2nc(C(=O)Nc3cc4oc(N5CCOCC5)nc4nc3N3CCC(F)CC3)co2)ccn1
remaining at 1 h, 1 µM [1]: 50%
remaining at 1 h, 1 µM [2]: 68%
remaining at 1 h, 1 µM [3]: 69%

Cc1cc(-c2nc(C(=O)Nc3cc4oc(N5CCOCC5)nc4nc3N3CCCC(F)C3)co2)ccn1 (stereo not given)
remaining at 1 h, 1 µM [1]: 89%
remaining at 1 h, 1 µM [2]: 91%
remaining at 1 h, 1 µM [3]: 67%
Papp A→B at 2 h, 10 µM (in vitro): 158 nm/s

Nc1ccc(-c2cccc(C(=O)Nc3ccc4nc(N5CCOCC5)oc4c3)n2)cn1
Papp A→B at 2 h, 10 µM (in vitro): 214 nm/s

O=C(Nc1cc2oc(N3CCOCC3)nc2nc1C1CC1)c1coc(N2CC[C@H](O)C2)n1
remaining at 1 h, 1 µM [1]: > 95%
remaining at 1 h, 1 µM [2]: > 95%
remaining at 1 h, 1 µM [3]: 90%
Papp A→B at 2 h, 10 µM (in vitro): 210 nm/s

Cc1cc(-c2nc(C(=O)Nc3cc4oc(N5CCOCC5)nc4nc3N3CC[C@@H](O)C3)co2)ccn1 [EMAVUSERTIB]
remaining at 1 h, 1 µM [1]: > 95%
remaining at 1 h, 1 µM [2]: > 95%
remaining at 1 h, 1 µM [3]: > 95%
C0 [4]: 7.48 µg/mL
C0 [13]: 27.7 µg/mL
C0 [14]: 1.96 µg/mL
AUC(0-t) at 24 h [5]: 5.27 µg·h/mL
AUC(0-t) at 24 h [15]: 112 µg·h/mL
AUC(0-t) at 24 h [16]: 6.06 µg·h/mL
Vd [6]: 0.661 L/kg
Vd [17]: 2 L/kg
Vd [18]: 0.5 L/kg
clearance [7]: 0.556 L/h/kg
CL [19]: 0.024 L/h/kg
clearance [20]: 0.186 L/h/kg
half-life [8]: 2.6 h
t1/2 [21]: 5.3 h
half-life [22]: 2.6 h
Cmax [9]: 6.62 µg/mL
Cmax [23]: 22.1 µg/mL
Cmax [24]: 12.8 µg/mL
AUC(0-t) at 24 h [10]: 12.5 µg·h/mL
AUC(0-t) at 24 h [25]: 171 µg·h/mL
AUC(0-t) at 24 h [26]: 86.5 µg·h/mL
Tmax [11]: 0.5 h
Tmax [27]: 1.2 h
Tmax [28]: 1.17 h
bioavailability [12]: 71%
bioavailability [29]: 46%
bioavailability [30]: 100%
concentration at 336 h [31]: 5.08 µg/mL
concentration at 336 h [32]: 2670 ng/g
concentration at 336 h [33]: 11.6 µg/mL
concentration at 336 h [34]: 8290 ng/g
concentration at 336 h [35]: 23.3 µg/mL
concentration at 336 h [36]: 17900 ng/g
concentration at 336 h [37]: 39.1 µg/mL
concentration at 336 h [38]: 37000 ng/g
Cp(f) [39]: 0.0493 µg/mL
Papp A→B at 2 h, 10 µM (in vitro): 89 nm/s

— ChEMBL document CHEMBL4665913, “Discovery of CA-4948, an Orally Bioavailable IRAK4 Inhibitor for Treatment of Hematologic Malignancies” (ACS Med Chem Lett, 2020)
